The source made the active and inactive calls. The rule behind the calls is not given here.
What was measured:
Candida albicans [1] = experiment: Antimicrobial activity against antibiotic resistant Candida albicans clinical isolate 08032821 compound treated in PBS solution measured after 36 hrs by disc diffusion method; type: functional; conditions: isolate 08032821, 36 h
Method in brief: (§1)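 Salt-tolerance test: peptide at 2 mg/mL was prepared in sterile ddH2O, in 150 mM NaCl, or in PBS (150 mM NaCl, 2.7 mM KCl, 1.5 mM KH2PO4, 8 mM K2HPO4, pH 7.2). Anti-C. albicans activity was then assessed by inhibition zone on Sabouraud medium with 0.7% agar.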

Candida albicans [2] = experiment: Antimicrobial activity against antibiotic resistant Candida albicans clinical isolate 08030809 compound treated in double distilled water measured after 36 hrs by disc diffusion method; type: functional; conditions: isolate 08030809, 36 h; method in brief: as §1
Candida albicans [3] = experiment: Antimicrobial activity against antibiotic resistant Candida albicans clinical isolate 08032815 compound treated in double distilled water measured after 36 hrs by disc diffusion method; type: functional; conditions: isolate 08032815, 36 h; method in brief: as §1
Candida albicans [4] = experiment: Antimicrobial activity against antibiotic resistant Candida albicans clinical isolate 08030809 after 16 hrs by broth dilution method; type: functional; conditions: isolate 08030809, 16 h
Method in brief: (§2)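 Broth microdilution in Sabouraud liquid medium. Samples are stocks in 0.9% NaCl, 10 µL added to 90 µL broth plus 100 µL of 2 × 10^5 CFU/mL yeast suspension. Incubated 16 h at 28°C, growth read by A600. MIC is the lowest concentration completely inhibiting growth; mean of three independent experiments.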

Candida albicans [5] = experiment: Antimicrobial activity against antibiotic resistant Candida albicans clinical isolate 08030102 after 16 hrs by broth dilution method; type: functional; conditions: isolate 08030102, 16 h; method in brief: as §2
Candida albicans [6] = experiment: Antimicrobial activity against antibiotic resistant Candida albicans clinical isolate 08022821 after 16 hrs by broth dilution method; type: functional; conditions: isolate 08022821, 16 h; method in brief: as §2
Candida albicans [7] = experiment: Antimicrobial activity against antibiotic resistant Candida albicans clinical isolate 08030809 assessed as clone count at MIC after 1 min by colony counting assay (reference value: 62 +/- 7 CFU); type: functional
Candida albicans [8] = experiment: Antimicrobial activity against Candida albicans ATCC 2002 assessed as inhibition of yeast growth after 16 hrs by broth dilution method; type: functional; conditions: ATCC 2002, 16 h; method in brief: as §2
Bacillus subtilis = experiment: Antimicrobial activity against Bacillus subtilis assessed as inhibition of […] growth after 16 hrs by broth dilution method; type: functional
Method in brief: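 Broth dilution in LB broth; 100 µL of 2 × 10^5 CFU/mL bacterial suspension plus 10 µL sample (stock series in 0.9% NaCl) in 90 µL broth, 37°C for 16 h. Growth read as A600; MIC is the lowest concentration completely inhibiting growth. Mean of three independent experiments run in duplicate.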

Candida albicans [9] = experiment: Antimicrobial activity against antibiotic resistant Candida albicans clinical isolate 08030809 assessed as clone count at MIC after 12 hrs by colony counting assay (reference value: 54153 +/- 8769 CFU); type: functional
Candida albicans [10] = experiment: Antimicrobial activity against antibiotic resistant Candida albicans clinical isolate 08030809 assessed as clone count at MIC after 24 hrs by colony counting assay (Rvb > 10^5 CFU); type: functional
Candida albicans [11] = experiment: Antimicrobial activity against antibiotic resistant Candida albicans clinical isolate 08030809 assessed as clone count at 10 times MIC after 12 hrs by colony counting assay (reference value: 54153 +/- 8769 CFU); type: functional
Candida albicans [12] = experiment: Antimicrobial activity against antibiotic resistant Candida albicans clinical isolate 08030809 assessed as clone count at 10 times MIC after 24 hrs by colony counting assay (Rvb > 10^5 CFU); type: functional
Mus musculus [13] = experiment: (§3) Antiinflammatory activity in antibiotic resistant Candida albicans clinical isolate 08030809 induced mouse vaginitis model assessed as microabscess number in vaginal tissue at 20 ug administered as intravaginal instillation measured on day 6 by hematoxylin-eosin staining based microscopic method (reference value: 61); type: functional, Vagina
Method in brief: (§4)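 Mice given weekly subcutaneous estradiol valerate (0.5 mg in 0.1 mL vegetable oil) 72 h before infection. Infected intravaginally with 20 µL of 10^7 CFU/mL C. albicans 08030809. Intravaginal instillation of 20 µL daily for 16 days. Vaginal canals excised after lavage, formalin-fixed, paraffin-embedded, HE-stained. Microabscesses counted per high-power field over 6 fields per section, three independent experiments.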

Mus musculus [14] = experiment: Antiinflammatory activity in antibiotic resistant Candida albicans clinical isolate 08030809 induced mouse vaginitis model assessed as reduction in IL-6 secretion in vaginal tissue administered as intravaginal instillation measured on day 10 by ELISA; type: functional, organism-based; conditions: Vagina
Method in brief: (§5)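 Same estradiol-primed mouse model, infected intravaginally with C. albicans 08030809 and treated by intravaginal instillation (20 µL/mouse). Vaginal canals excised on day 10 of treatment and homogenised in 0.9% NaCl. Supernatant taken after 2,000 g for 15 min. TNF-α, IL-6, IL-1β and IL-10 measured by ELISA. Mean ± SE of three independent experiments; unpaired t-test versus vehicle.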

Candida albicans [15] = experiment: Antimicrobial activity against antibiotic resistant Candida albicans clinical isolate 08030809 assessed as clone count at 5 times MIC after 10 mins by colony counting assay (reference value: 102 +/- 11 CFU); type: functional
Mus musculus [16] = experiment: as §3, with “50” for “20”; type: functional, Vagina; method in brief: as §4
Mus musculus [17] = experiment: Antiinflammatory activity in antibiotic resistant Candida albicans clinical isolate 08030809 induced mouse vaginitis model assessed as reduction in TNF-alpha secretion in vaginal tissue administered as intravaginal instillation measured on day 10 by ELISA; type: functional, organism-based; conditions: Vagina; method in brief: as §5
Candida albicans [18] = experiment: Antimicrobial activity against antibiotic resistant Candida albicans clinical isolate 08030809 in mouse vaginitis model assessed as decrease in colony count in lavage liquid of vagina at 20 ug administered as intravaginal instillation measured on day 16; type: functional
Candida albicans [19] = experiment: Antimicrobial activity against antibiotic resistant Candida albicans clinical isolate 08030809 in mouse vaginitis model assessed as decrease in colony count in lavage liquid of vagina at 50 ug administered as intravaginal instillation measured on day 6; type: functional
Candida albicans [20] = experiment: Antimicrobial activity against antibiotic resistant Candida albicans clinical isolate 08030809 in mouse vaginitis model assessed as decrease in colony count in lavage liquid of vagina at 50 ug measured on day 1; type: functional
Candida albicans [21] = experiment: Effect on cell membrane integrity in antibiotic resistant Candida albicans clinical isolate 08030809 at MIC measured every 2 mins upto 20 mins by SYTOX green nucleic acid staining-based fluorescence assay; type: functional, organism-based
Method in brief: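 Exponential-phase C. albicans 08030809 was washed and resuspended at 10^6 CFU/mL in 10 mM PBS pH 7.4. Cells were loaded with 0.1 µM (final) SYTOX Green for 15 min at 37°C with shaking, then test samples were added. Fluorescence (ex 488/em 530 nm) was recorded every 2 min as RFU. Mean ± SE of five independent experiments.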

Candida albicans [22] = experiment: Effect on cell morphology in antibiotic resistant Candida albicans clinical isolate 08030809 assessed as cell membrane perforation at MIC to 2.5 times MIC after 30 mins by scanning electron microscopy; type: functional, organism-based
Method in brief: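 Exponential-phase C. albicans 08030809 was washed in PBS and resuspended in Sabouraud medium. Cells were treated 30 min at 37°C alongside a vehicle control. They were then fixed in 2.5% glutaraldehyde (4°C, 2 h) and 1% osmium tetroxide, dehydrated through graded ethanol, freeze-dried from tert-butanol, gold-coated and imaged by SEM. Images are typical of three experiments.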

H-VKRWKKWRWKWKKWV-NH2
MIC (Candida albicans [1]): 2.65 µg/mL | MIC (Candida albicans [2]): 1.4 µg/mL | MIC (Candida albicans [3]): 2.79 µg/mL | MIC (Candida albicans [4]): 1.4 µg/mL | MIC (Candida albicans [5]): 3.13 µg/mL | MIC (Candida albicans [6]): 3.13 µg/mL | Activity (Candida albicans [7]): 18 CFU | MIC (Candida albicans [8]): 0.59 µg/mL | MIC (Bacillus subtilis): 1.17 µg/mL | Activity (Candida albicans [9]): 0 CFU | Activity (Candida albicans [10]): 0 CFU | Activity (Candida albicans [11]): 0 CFU | Activity (Candida albicans [12]): 0 CFU | Activity (Mus musculus [13]): 16 | Activity (Mus musculus [14]): Dose-dependent effect | Activity (Candida albicans [15]): 9 CFU | Activity (Mus musculus [16]): 7 | Activity (Mus musculus [17]): Dose-dependent effect | inhibition (INH) (Candida albicans [18]): 71% | inhibition (INH) (Candida albicans [19]): 48% | inhibition (INH) (Candida albicans [20]): 28% | Activity (Candida albicans [21]): Active | Activity (Candida albicans [22]): Active

From ChEMBL document CHEMBL3779860, “A Designed Tryptophan- and Lysine/Arginine-Rich Antimicrobial Peptide with Therapeutic Potential for Clinical Antibiotic-Resistant Candida albicans Vaginitis” (J Med Chem, 2016)
